Experimental data reported in ChEMBL document CHEMBL1255435, “Mechanism of resistance of hepatitis C virus replicons to structurally distinct cyclophilin inhibitors” (Antimicrob Agents Chemother, 2010).

Assays:
[1] = system: Hepatitis C virus; assay: Antiviral activity against HCV subtype 1b Con1 infected in human HuH7 cells assessed as reduction in viral RNA level after 48 hrs by qRT-PCR analysis; assay type: functional, organism-based, Hepacivirus hominis; settings: Con1, Huh-7, 48 h
How it was run: (§1)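 Con1 genotype 1b subgenomic replicon Huh7 cells (clone A or derived lines) were seeded at 10,000/well overnight without G418. They were treated 48 h with serially diluted compound in 2% FBS and 0.5% DMSO. HCV RNA was measured by TaqMan qRT-PCR and normalized to total RNA. Six replicates per point; EC50 is the concentration giving 50% reduction in HCV RNA.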

[2] = system: Hepatitis C virus; assay: Antiviral activity against HCV subtype 1b Con1 harboring wild type protease infected in human HuH7 cells assessed as reduction in viral RNA level after 48 hrs by qRT-PCR analysis; assay type: functional, organism-based, Hepacivirus hominis; settings: Con1, Huh-7, 48 h; how it was run: as §1
[3] = system: Hepatitis C virus; assay: Antiviral activity against cyclosporine A/NIM-resistant HCV subtype 1b Con1 infected in human HuH7 cells assessed as reduction in viral RNA level after 48 hrs by qRT-PCR analysis; settings: Con1, Huh-7, 48 h
[4] = system: Hepatitis C virus; assay: Antiviral activity against HCV subtype 1b Con1 infected in human HuH7 cells assessed as reduction in viral RNA level after 48 hrs by qRT-PCR analysis relative to control; assay type: functional, Hepacivirus hominis, Huh-7
How it was run: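 Subgenomic genotype 1b Con1 replicon cells (clone A and derived lines) seeded 10,000/well overnight without G418, then treated 48 h with serially diluted compound in 2% FBS, 0.5% DMSO. HCV RNA quantified by TaqMan qRT-PCR, normalized to total RNA; six replicates per point. Percent inhibition versus control cells; EC50 is the concentration reducing HCV RNA by 50%.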

[5] = system: Hepatitis C virus; assay: Antiviral activity against HCV subtype 1b Con1 harboring NIM-resistant NS5A gene infected in human HuH7 cells assessed as reduction in viral RNA level after 48 hrs by qRT-PCR analysis; settings: Con1, Huh-7, 48 h
[6] = system: Hepatitis C virus; assay: Antiviral activity against cyclosporine A-resistant HCV subtype 1b Con1 infected in human HuH7 cells assessed as reduction in viral RNA level after 48 hrs by qRT-PCR analysis; settings: Con1, Huh-7, 48 h
[7] = system: Hepatitis C virus; assay: Antiviral activity against wild type HCV subtype 1b Con1 infected in human HuH7 cells assessed as reduction in viral RNA level after 48 hrs by qRT-PCR analysis; assay type: functional, organism-based, Hepacivirus hominis; settings: Con1, Huh-7, 48 h; how it was run: as §1
[8] = system: Hepatitis C virus; assay: Antiviral activity against HCV subtype 1b Con1 infected in cyclosporine A/NIM-resistant human HuH7 cells assessed as reduction in viral RNA level after 48 hrs by qRT-PCR analysis; assay type: functional, organism-based, Hepacivirus hominis; settings: Con1, Huh-7, 48 h
How it was run: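 CsA/NIM-resistant cells were cured of replicon: G418 removed, then 1 μM BILN2061 for 2 weeks and 5 μM for 2 more. Wild-type pCon1 replicon RNA was electroporated back in and cells selected in 250 μg/ml G418 for at least 2 weeks. Pooled colonies were treated 48 h with compound; EC50 came from qRT-PCR HCV RNA normalized to total RNA.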

[9] = system: Hepatitis C virus; assay: Antiviral activity against cyclosporine A/NIM811-resistant HCV subtype 1b Con1 infected in human HuH7 cells assessed as reduction in viral RNA level after 48 hrs by qRT-PCR analysis; assay type: functional, organism-based, Hepacivirus hominis; settings: Con1, Huh-7, 48 h; how it was run: as §1
[10] = system: Hepatitis C virus; assay: Antiviral activity against cyclosporine A/NIM811-resistant HCV subtype 1b Con1 infected in human HuH7 cells assessed as reduction in viral RNA level after 48 hrs by qRT-PCR analysis relative to control; assay type: functional, Hepacivirus hominis, Huh-7
How it was run: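 Clone A replicon cells were resistance-selected by 8-week passage with increasing CsA up to 5 μM, then 5 μM NIM811 for 5 more weeks, with 250 μg/ml G418. Control cells were passaged in 0.2% DMSO for the same period. Both were seeded at 10,000/well and treated 48 h with serial dilutions in 2% FBS/0.5% DMSO. HCV RNA was measured by qRT-PCR, normalized to total RNA. EC50 expressed as fold over DMSO control.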

[11] = system: Hepatitis C virus; assay: Antiviral activity against HCV subtype 1b Con1 harboring NS5A and NS5B C575G mutant […] infected in human HuH7 cells assessed as reduction in viral RNA level after 48 hrs by qRT-PCR analysis; assay type: functional, organism-based, Hepacivirus hominis; settings: Con1, Huh-7, 48 h
[12] = system: Hepatitis C virus; assay: Antiviral activity against HCV subtype 1b Con1 infected in human HuH7 cells assessed as reduction in viral RNA level after 48 hrs by MTS assay; settings: Con1, Huh-7, 48 h

Row | SMILES | EC50 [1] [nM] | EC50 [2] [nM] | EC50 [3] [nM] | fold change (FC) [4] | EC50 [5] [nM] | EC50 [6] [nM] | EC50 [7] [nM] | EC50 [8] [nM] | EC50 [9] [nM] | fold change (FC) [10] | EC50 [11] [nM] | EC50 [12] [nM]
1 | COc1ccc2c(O[C@@H]3C[C@H]4C(=O)N[C@]5(C(=O)O)C[C@H]5/C=C\CCCCC[C@H](NC(=O)OC5CCCC5)C(=O)N4C3)cc(-c3csc(NC(C)C)n3)nc2c1 [CILUPREVIR] | 1.4 |  |  |  |  |  |  |  |  |  |  | 
2 | C/C=C/C[C@@H](C)[C@@H](O)[C@H]1C(=O)N[C@@H](CC)C(=O)N(C)CC(=O)N(C)[C@@H]([C@@H](C)CC)C(=O)NC(C(C)C)C(=O)N(C)[C@@H](CC(C)C)C(=O)N[C@@H](C)C(=O)N[C@H](C)C(=O)N(C)C(CC(C)C)C(=O)N(C)[C@@H](CC(C)C)C(=O)N(C)[C@@H](C(C)C)C(=O)N1C (single isomer, unassigned) [NIM811] | 84 | 230 | 3500 | 1 | 940 | 830 | 120 | 170 | 1500 | 17.9 | 1140 | 
3 | C/C=C/C[C@@H](C)[C@@H](O)[C@H]1C(=O)N[C@@H](CC)C(=O)N(C)CC(=O)N(C)[C@@H](CC(C)C)C(=O)N[C@@H](C(C)C)C(=O)N(C)[C@@H](CC(C)C)C(=O)N[C@@H](C)C(=O)N[C@H](C)C(=O)N(C)[C@@H](CC(C)C)C(=O)N(C)[C@@H](CC(C)C)C(=O)N(C)[C@@H](C(C)C)C(=O)N1C [CYCLOSPORINE] |  |  | > 10000 |  |  | 3390 |  |  |  |  |  | 210
